From ChEMBL document CHEMBL4706506 (Eur J Med Chem, 2020)
The source made the active and inactive calls. The calls are words filed in the database; no cut-off is given here.

Columns and labels:
HeLa = test: Antiproliferative activity against human HeLa cells assessed as inhibition of cell proliferation measured after 48 hrs by CCK-8 assay; type: functional, cell-based
Summary of the method: (§1)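 RPMI-1640 with 10% FBS, 37 °C, 5% CO2. Cells seeded at 1-3 × 10^4/well and exposed to 0.00098–64 μM (nine 4-fold steps) or 0.1% DMSO vehicle for 48 h. CCK-8 then added for 4 h; absorbance read at 450 nm. IC50 taken from dose–response curves; mean ± SD of three independent experiments.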

HCT-116 = test: Antiproliferative activity against human HCT-116 cells assessed as inhibition of cell proliferation measured after 48 hrs by CCK-8 assay; type: functional, cell-based; settings: HCT-116, 48 h; summary of the method: as §1
B16-F0 [1] = test: Antiproliferative activity against mouse B16-F0 cells assessed as inhibition of cell proliferation measured after 48 hrs by CCK-8 assay; type: functional, cell-based; settings: B16F0, 48 h; summary of the method: as §1
A549 = test: Antiproliferative activity against human A549 cells assessed as inhibition of cell proliferation measured after 48 hrs by CCK-8 assay; type: functional, cell-based; settings: A549, 48 h; summary of the method: as §1
MCF7 = test: Antiproliferative activity against human MCF7 cells assessed as inhibition of cell proliferation measured after 48 hrs by CCK-8 assay; type: functional, cell-based; settings: MCF7, 48 h
B16-F0 [2] = test: Induction of microtubule destabilization in mouse B16-F0 cells assessed as short and wrapped structure at 160 nM measured after 6 hrs by DAPI staining based immunofluorescent assay relative to control; type: cell-based
[3] = Metabolic stability in human liver microsomes assessed as half life in presence of NADPH at 0.5 uM measured after 4 hrs by LC/MS method; type: ADME, Microsome
[4] = Metabolic stability in mouse liver microsomes assessed as half life in presence of NADPH at 0.5 uM measured after 4 hrs by LC/MS method; type: ADME, Microsome
[5] = Toxicity in C57/BL mouse […] with mouse B16-F0 cells assessed as body weight loss at 10 to 20 mg/kg, ip measured after 16 days in relative to control; type: organism-based; settings: in vivo, 384 h, dose 10-20 mg/kg, time 16 day
[6] = Toxicity in C57/BL mouse […] with mouse B16-F0 cells assessed as liver histology at 10 to 20 mg/kg, ip measured after 16 days by H and E staining method in relative to control; type: organism-based; settings: in vivo, 384 h, dose 10-20 mg/kg, time 16 day
B16-F0 [7] = test: Antitumour activity against mouse B16-F0 cells transplanted in C57/BL mouse assessed as decrease in tumour volume at 10 mg/kg, ip measured after 16 days in relative to control; type: functional; design: scale not given: the % may be the effect or the level left; settings: time 16 day
B16-F0 [8] = test: Antitumour activity against mouse B16-F0 cells transplanted in C57/BL mouse assessed as decrease in tumour weight at 10 mg/kg, ip measured after 16 days in relative to control; type: functional; design: scale not given: the % may be the effect or the level left; settings: time 16 day
B16-F0 [9] = test: Stabilization of microtubules in mouse B16-F0 cells at 40 nM measured after 6 hrs by DAPI staining based Immunofluorescent assay relative to control; type: cell-based
Summary of the method: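 Fixed in 4% paraformaldehyde, permeabilized with 0.5% Triton X-100 for 15 min, goat serum blocked. Anti-tubulin antibody 2 h at 4 °C, then fluorescent secondary antibody and DAPI nuclear counterstain. Imaged by confocal microscopy.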

Row | SMILES | IC50 (HeLa) | IC50 (HCT-116) | IC50 (B16-F0 [1]) | IC50 (A549) | IC50 (MCF7) | Activity (B16-F0 [2]) | half-life at 0.5 µM [3] | half-life at 0.5 µM [4] | Activity [5] | Activity [6] | Activity (B16-F0 [7]) | Activity (B16-F0 [8]) | Activity (B16-F0 [9])
1 | C=Cc1ccc(-c2cc3nccc(-c4cc(OC)c(OC)c(OC)c4)n3n2)cc1 | 882 nM | 1060 nM | 788 nM | 1030 nM | 193 nM | – | – | – | – | – | – | – | –
2 | COc1cc(-c2ccnc3cc(-c4ccc(CO)cc4)nn23)cc(OC)c1OC | 456 nM | 861 nM | 1090 nM | 1100 nM | 1070 nM | – | – | – | – | – | – | – | –
3 | Cc1ccc(-c2cc3nccc(-c4ccc(F)cc4)n3n2)cc1 | > 10000 nM | > 10000 nM | > 10000 nM | > 10000 nM | > 10000 nM | – | – | – | – | – | – | – | –
4 | COc1cc(-c2ccnc3cc(-c4ccc(C(F)(F)F)cc4)nn23)cc(OC)c1OC | 1840 nM | 1860 nM | 1770 nM | 2070 nM | 2440 nM | – | – | – | – | – | – | – | –
5 | COc1ccc(-c2cc3nccc(-c4cc(OC)c(OC)c(OC)c4)n3n2)cc1F | 236 nM | 2840 nM | 3950 nM | 545 nM | 183 nM | – | – | – | – | – | – | – | –
6 | COc1cc2c(c(OC)c1OC)-c1ccc(OC)c(=O)cc1[C@@H](NC(C)=O)CC2 [COLCHICINE] | 81 nM | 42 nM | 87 nM | 107 nM | 18 nM | Active | – | – | – | – | – | – | –
7 | COc1cc(-c2ccnc3cc(-c4ccc5ccn(C)c5c4)nn23)cc(OC)c1OC | 187 nM | 1040 nM | 657 nM | 829 nM | 74 nM | – | – | – | – | – | – | – | –
8 | COc1cc(-c2ccnc3cc(-c4ccccc4)nn23)cc(OC)c1OC | 458 nM | 3880 nM | 4730 nM | 208 nM | 254 nM | – | – | – | – | – | – | – | –
9 | COc1cc(-c2ccnc3cc(-c4ccc5cc[nH]c5c4)nn23)cc(OC)c1OC | 125 nM | 187 nM | 55 nM | 170 nM | 23 nM | – | – | – | – | – | – | – | –
10 | COc1cc(-c2ccnc3cc(-c4cn(CO)c5ccccc45)nn23)cc(OC)c1OC | 103 nM | 128 nM | 93 nM | 167 nM | 19 nM | – | – | – | – | – | – | – | –
11 | COc1cc(C(=O)c2csc(-c3ccccc3)n2)cc(OC)c1OC | – | – | – | – | – | – | 17 min | < 5 min | – | – | – | – | –
12 | COc1cc(-c2ccnc3cc(-c4ccc(F)cc4)nn23)cc(OC)c1OC | 5840 nM | 5030 nM | 4540 nM | 3800 nM | 1280 nM | – | – | – | – | – | – | – | –
13 | CC(=O)O[C@H]1C(=O)[C@@]2(C)[C@H]([C@H](OC(=O)c3ccccc3)[C@]3(O)C[C@H](OC(=O)[C@H](O)[C@@H](NC(=O)c4ccccc4)c4ccccc4)C(C)=C1C3(C)C)[C@]1(OC(C)=O)CO[C@@H]1C[C@@H]2O [PACLITAXEL] | 41 nM | – | 21 nM | – | – | – | – | – | Non-Toxic | Non-Toxic | 63.8% | 60.4% | Active
14 | COc1cc(-c2ccnc3cc(-c4ccc5c(cnn5C)c4)nn23)cc(OC)c1OC | 97 nM | 2440 nM | 1470 nM | 233 nM | 279 nM | – | – | – | – | – | – | – | –
15 | COc1cc(-c2cc3nccc(-c4c[nH]c5ccccc45)n3n2)cc(OC)c1OC | > 10000 nM | > 10000 nM | > 10000 nM | > 10000 nM | > 10000 nM | – | – | – | – | – | – | – | –
16 | COc1ccc(-c2cc3nccc(-c4cc(OC)c(OC)c(OC)c4)n3n2)cc1 | 373 nM | 404 nM | 1400 nM | 376 nM | 125 nM | – | – | – | – | – | – | – | –
17 | COc1cc(-c2ccnc3cc(-c4ccc(Cl)cc4)nn23)cc(OC)c1OC | 1490 nM | 3340 nM | 4090 nM | 3060 nM | 2320 nM | – | – | – | – | – | – | – | –
18 | COc1cc(-c2ccnc3cc(-c4cnn(C)c4)nn23)cc(OC)c1OC | 1830 nM | 2110 nM | 1240 nM | 1150 nM | 274 nM | – | – | – | – | – | – | – | –
